Results reported in ChEMBL document CHEMBL1140896, “Morpholino, piperidino, and pyrrolidino derivatives of pyrimidine nucleosides as inhibitors of ribonuclease A: synthesis, biochemical, and crystallographic evaluation” (J Med Chem, 2009).
Activity calls are given as the source filed them. The calls are words filed in the database; no cut-off is given here.

Experiments:
[1] = target: T1, Ribonuclease pancreatic (Bos taurus) (UniProt P61823); assay: Inhibition of bovine pancreatic RNase A assessed as effect on tRNA degradation at 0.14 mM by agarose gel based assay
T1 sequence (whole entry): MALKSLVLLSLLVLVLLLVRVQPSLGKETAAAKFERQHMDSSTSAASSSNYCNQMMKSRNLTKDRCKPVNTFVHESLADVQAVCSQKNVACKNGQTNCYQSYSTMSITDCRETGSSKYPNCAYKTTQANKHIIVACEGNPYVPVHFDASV
Method in brief: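 Comparative gel: RNase A (stock 6.29 µM; 1.26 µM in figure) preincubated 3 h with compound (0.14 mM). Aliquots then mixed with yeast tRNA (5 mg/mL stock) for 30 min, run on 1.1% agarose gel, and residual tRNA viewed by ethidium bromide under UV.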

[2] = target: T1, Ribonuclease pancreatic (Bos taurus); assay: Inhibition of bovine pancreatic RNase A assessed as effect on tRNA degradation by agarose gel based assay
Method in brief: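 Qualitative gel: RNase A (stock 6.87 µM; 1.37 µM in figure) preincubated 3 h with compound at three levels (0.10–0.31 or 0.13–0.40 mM). Aliquots then mixed with yeast tRNA (5 mg/mL stock) for 30 min, run on 1.1% agarose gel, and residual tRNA stained with ethidium bromide under UV.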

[3] = target: T1, Ribonuclease pancreatic (Bos taurus); assay: Inhibition of bovine pancreatic RNase A ribonucleolytic activity assessed as reduction of tRNA degradation at 0.32 mM by precipitation assay relative to control; design: scale not given: the % may be the effect or the level left
Method in brief: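 Bond precipitation assay: RNase A (1.10 µM) preincubated with compound (0.32 mM) 2 h at 37 °C. Then tRNA added in Tris-HCl pH 7.5 with 5 mM EDTA and 0.5 mg/mL HSA, 30 min at 25 °C. Quenched with ice-cold perchloric acid/uranyl acetate, 30 min on ice, centrifuged; supernatant A260 compared with control.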

Ribonuclease pancreatic = target: T2, Ribonuclease pancreatic (Bos taurus, UniProt P61823); assay: Inhibition of bovine pancreatic RNase A by spectrophotometric method
T2 sequence (P61823 whole entry): T1 sequence (whole entry)
Method in brief: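 Bovine pancreatic RNase A; spectrophotometric initial-velocity assay with 2′,3′-cCMP substrate in 0.1 M Mes-NaOH pH 6.0, 0.1 M NaCl. Ki taken from Dixon plots (1/V vs [I]) by the competitive equation; at least three repeats per set.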

Row | SMILES | Activity [1] | Activity [2] | Activity [3] [%] | Ki (Ribonuclease pancreatic) [µM]
1 | Cc1cn([C@H]2C[C@H](O)[C@@H](CN3CCCCC3)O2)c(=O)[nH]c1=O | Active | Active | 5 | –
2 | CCOC(=O)C1CCN(C[C@H]2O[C@@H](n3ccc(=O)[nH]c3=O)[C@H](O)[C@@H]2O)CC1 | – | Active | 30 | 77
3 | Cc1cn([C@H]2C[C@H](O)[C@@H](CN3CCCC3)O2)c(=O)[nH]c1=O | Active | Active | 5 | –
4 | O=c1ccn([C@@H]2O[C@H](CN3CCCCC3)[C@@H](O)[C@H]2O)c(=O)[nH]1 | Active | Active | 12 | –
5 | O=c1ccn([C@@H]2O[C@H](CN3CCOCC3)[C@@H](O)[C@H]2O)c(=O)[nH]1 | Active | Active | 12 | –

Results, then the molecule that gave them:

Row | Activity [1] | Activity [2] | Activity [3] [%] | Ki (Ribonuclease pancreatic) [µM] | SMILES
6 | – | – | – | 0.041 | Cc1cn([C@H]2C[C@H](O)[C@@H](COP(=O)(O)OP(=O)(O)O[C@H]3[C@@H](O)[C@H](n4cnc5c(N)ncnc54)O[C@@H]3CO)O2)c(=O)[nH]c1=O
7 | – | – | – | 103 | Nc1ccn([C@@H]2O[C@H](CO)[C@@H](OP(=O)(O)O)[C@H]2O)c(=O)n1
8 | – | – | – | 6 | O=c1ccn([C@@H]2O[C@H](CO)[C@@H](OP(=O)(O)O)[C@@H]2O)c(=O)[nH]1
9 | – | – | – | 7.1 | O=c1ccn([C@@H]2O[C@H](CO)[C@@H](O)[C@H]2OP(=O)(O)O)c(=O)[nH]1
10 | Active | Active | 12 | – | O=c1ccn([C@@H]2O[C@H](CN3CCCC3)[C@@H](O)[C@H]2O)c(=O)[nH]1
11 | – | – | – | 82 | O=c1ccn([C@@H]2O[C@H](CO)[C@@H](OP(=O)(O)O)[C@H]2O)c(=O)[nH]1
